Laboratory results taken from ChEMBL document CHEMBL2040750, “Hybrids of ravuconazole: synthesis and biological evaluation” (2012).
In brackets after ≈: the same amount, converted by molar mass. Activity calls are given as the source filed them. No cut-off for these calls is given here.

Legend:
Format in all cases: functional
Aspergillus niger [1] = assay: Antifungal activity Aspergillus niger NCIM 545 at 100 ug/disc by agar-well diffusion assay; conditions: for zone of inhibition at 100 µg/disc: read-out: DIZ
Procedure, shortened: (§1)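 Agar-well diffusion screen against standard strains. Zone of inhibition is the read-out. Chloramphenicol, nystatin and ravuconazole were run as positive controls.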

Bacillus subtilis [2] = assay: Antibacterial activity Bacillus subtilis NCIM 2250 at 100 ug/disc by agar-well diffusion assay; conditions: for zone of inhibition at 100 µg/disc: read-out: DIZ; procedure, shortened: as §1
Staphylococcus aureus [3] = assay: Antibacterial activity Staphylococcus aureus NCIM 2079 after 24 hrs by NCCLS method
Procedure, shortened: (§2)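 Broth microdilution MIC per NCCLS. Compounds dissolved in DMSO, serially diluted in growth medium, incubated at 37 °C. Read at 24 h for bacteria and 24–72 h for fungi. MIC90 taken as the first well with about 90% growth reduction relative to the drug-free well.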

Candida albicans [4] = assay: Antifungal activity Candida albicans NCIM 3471 after 24 to 72 hrs by NCCLS method; procedure, shortened: as §2
Candida albicans [5] = assay: Antifungal activity Candida albicans NCIM 3471 at 100 ug/disc by agar-well diffusion assay; conditions: for zone of inhibition at 100 µg/disc: read-out: DIZ; procedure, shortened: as §1
Pseudomonas aeruginosa [6] = assay: Antibacterial activity Pseudomonas aeruginosa NCIM 2036 after 24 hrs by NCCLS method; procedure, shortened: as §2
Pseudomonas aeruginosa [7] = assay: Antibacterial activity Pseudomonas aeruginosa NCIM 2036 at 100 ug/disc by agar-well diffusion assay; conditions: for zone of inhibition at 100 µg/disc: read-out: DIZ; procedure, shortened: as §1
Aspergillus niger [8] = assay: Antifungal activity Aspergillus niger NCIM 545 after 24 to 72 hrs by NCCLS method; procedure, shortened: as §2
Escherichia coli [9] = assay: Antibacterial activity Escherichia coli NCIM 2109 at 100 ug/disc by agar-well diffusion assay; conditions: for zone of inhibition at 100 µg/disc: read-out: DIZ; procedure, shortened: as §1
Staphylococcus aureus [10] = assay: Antibacterial activity Staphylococcus aureus NCIM 2079 at 100 ug/disc by agar-well diffusion assay; conditions: for zone of inhibition at 100 µg/disc: read-out: DIZ; procedure, shortened: as §1
Escherichia coli [11] = assay: Antibacterial activity Escherichia coli NCIM 2109 after 24 hrs by NCCLS method; procedure, shortened: as §2
Bacillus subtilis [12] = assay: Antibacterial activity Bacillus subtilis NCIM 2250 after 24 hrs by NCCLS method; procedure, shortened: as §2

| Compound | zone of inhibition at 100 µg/disc (Aspergillus niger [1]) | diameter of the inhibition zone (DIZ) (Bacillus subtilis [2]) | MIC (Staphylococcus aureus [3]; NCIM 2079, 24 h) | MIC (Candida albicans [4]) | zone of inhibition at 100 µg/disc (Candida albicans [5]) | MIC (Pseudomonas aeruginosa [6]; NCIM 2036, 24 h) | zone of inhibition at 100 µg/disc (Pseudomonas aeruginosa [7]) | MIC (Aspergillus niger [8]) | zone of inhibition at 100 µg/disc (Escherichia coli [9]) | zone of inhibition at 100 µg/disc (Staphylococcus aureus [10]) | MIC (Escherichia coli [11]; NCIM 2109, 24 h) | MIC (Bacillus subtilis [12]) | MIC (Staphylococcus aureus [3]) | diameter of the inhibition zone (DIZ) (Staphylococcus aureus [10]) | zone of inhibition at 100 µg/disc (Bacillus subtilis [2]) | MIC (Pseudomonas aeruginosa [6]) | diameter of the inhibition zone (DIZ) (Pseudomonas aeruginosa [7]) | diameter of the inhibition zone (DIZ) (Escherichia coli [9]) | MIC (Escherichia coli [11]) | MIC (Bacillus subtilis [12]; NCIM 2250, 24 h) | also measured |
| --- | --- | --- | --- | --- | --- | --- | --- | --- | --- | --- | --- | --- | --- | --- | --- | --- | --- | --- | --- | --- | --- |
| Clc1ccc(/C(Cn2cncn2)=N\Nc2nc(-c3ccc(Cl)cc3)cs2)cc1 | 19.5 mm | inactive | 64 µg/mL (≈ 149 µM) | 32 µg/mL (≈ 74.5 µM) | 20.4 mm | 16 µg/mL (≈ 37.3 µM) | 28.9 mm | 32 µg/mL (≈ 74.5 µM) | 9.65 mm | 18.8 mm | > 64 µg/mL | inactive | – | – | – | – | – | – | – | – | – |
| FC(F)(F)c1cc(/C(Cn2cncn2)=N\Nc2nc(-c3ccc(Cl)cc3)cs2)cc(C(F)(F)F)c1 | 19.1 mm | inactive | – | 32 µg/mL (≈ 60.3 µM) | 17.6 mm | 32 µg/mL (≈ 60.3 µM) | 26.8 mm | 16 µg/mL (≈ 30.1 µM) | 13.2 mm | – | > 64 µg/mL | inactive | inactive | inactive | – | – | – | – | – | – | – |
| Fc1ccc(-c2csc(N/N=C(/Cn3cncn3)c3ccc(Br)cc3)n2)cc1 | 11.9 mm | – | 64 µg/mL (≈ 140 µM) | 64 µg/mL (≈ 140 µM) | 14.4 mm | – | – | > 64 µg/mL | – | 15.5 mm | – | – | – | – | 20.3 mm | inactive | inactive | inactive | inactive | 32 µg/mL (≈ 70 µM) | – |
| C[C@@H](c1nc(-c2ccc(C#N)cc2)cs1)[C@](O)(Cn1cncn1)c1ccc(F)cc1F [RAVUCONAZOLE] | 20.2 mm | inactive | – | 1 µg/mL (≈ 2.29 µM) | 28.6 mm | – | – | 32 µg/mL (≈ 73.1 µM) | – | – | – | inactive | inactive | inactive | – | inactive | inactive | inactive | inactive | – | – |
| Fc1ccc(-c2csc(N/N=C(/Cn3cncn3)c3ccc(Cl)cc3)n2)cc1 | 18.8 mm | – | 32 µg/mL (≈ 77.5 µM) | 32 µg/mL (≈ 77.5 µM) | 19.1 mm | – | – | 32 µg/mL (≈ 77.5 µM) | 13.9 mm | 25.7 mm | > 64 µg/mL | – | – | – | 16.8 mm | inactive | inactive | – | – | 64 µg/mL (≈ 155 µM) | – |
| Clc1ccc(-c2csc(N/N=C(/Cn3cncn3)c3ccc(Br)cc3)n2)cc1 | 16.7 mm | – | > 64 µg/mL | 64 µg/mL (≈ 135 µM) | 16.2 mm | 32 µg/mL (≈ 67.5 µM) | 21.7 mm | 32 µg/mL (≈ 67.5 µM) | – | 13.1 mm | – | – | – | – | 17.3 mm | – | – | inactive | inactive | 64 µg/mL (≈ 135 µM) | – |
| Fc1ccc(/C(Cn2cncn2)=N\Nc2nc(-c3ccc(Br)cc3)cs2)cc1 | 15.8 mm | inactive | – | 64 µg/mL (≈ 140 µM) | 14.8 mm | 32 µg/mL (≈ 70 µM) | 18.2 mm | 64 µg/mL (≈ 140 µM) | – | – | 64 µg/mL (≈ 140 µM) | inactive | inactive | inactive | – | – | – | inactive | – | – | – |
| O=[N+]([O-])c1ccc(/C(Cn2cncn2)=N\Nc2nc(-c3ccc(Cl)cc3)cs2)cc1 | – | – | > 64 µg/mL | inactive | – | – | – | inactive | – | 14.2 mm | – | – | – | – | 15.8 mm | inactive | inactive | inactive | inactive | 64 µg/mL (≈ 145 µM) | diameter of the inhibition zone (DIZ) (Aspergillus niger [1]): inactive; diameter of the inhibition zone (DIZ) (Candida albicans [5]): inactive |
| Clc1ccc(/C(Cn2cncn2)=N\Nc2nc(-c3ccc(Br)cc3)cs2)cc1 | 18.6 mm | inactive | 64 µg/mL (≈ 135 µM) | inactive | – | 32 µg/mL (≈ 67.5 µM) | 23.9 mm | 64 µg/mL (≈ 135 µM) | – | 19.1 mm | – | inactive | – | – | – | – | – | inactive | inactive | – | diameter of the inhibition zone (DIZ) (Candida albicans [5]): inactive |
| Brc1ccc(/C(Cn2cncn2)=N\Nc2nc(-c3ccc(Br)cc3)cs2)cc1 | 15.3 mm | inactive | – | > 64 µg/mL | 13.9 mm | – | – | > 64 µg/mL | 10.9 mm | – | > 64 µg/mL | inactive | inactive | inactive | – | inactive | inactive | – | – | – | – |
| O=[N+]([O-])c1ccc(/C(Cn2cncn2)=N\Nc2nc(-c3cc(C(F)(F)F)cc(C(F)(F)F)c3)cs2)cc1 | – | inactive | 64 µg/mL (≈ 118 µM) | inactive | – | 64 µg/mL (≈ 118 µM) | 16.8 mm | inactive | – | 17.2 mm | – | inactive | – | – | – | – | – | inactive | inactive | – | diameter of the inhibition zone (DIZ) (Aspergillus niger [1]): inactive; diameter of the inhibition zone (DIZ) (Candida albicans [5]): inactive |
| O=[N+]([O-])c1ccc(-c2csc(N/N=C(/Cn3cncn3)c3cc(C(F)(F)F)cc(C(F)(F)F)c3)n2)cc1 | – | inactive | – | inactive | – | – | – | inactive | 11.1 mm | – | – | inactive | inactive | inactive | – | inactive | inactive | – | inactive | – | diameter of the inhibition zone (DIZ) (Aspergillus niger [1]): inactive; diameter of the inhibition zone (DIZ) (Candida albicans [5]): inactive |
| Fc1ccc(/C(Cn2cncn2)=N\Nc2nc(-c3cc(C(F)(F)F)cc(C(F)(F)F)c3)cs2)cc1 | 13.8 mm | inactive | – | inactive | – | 32 µg/mL (≈ 62.2 µM) | 23.9 mm | 64 µg/mL (≈ 124 µM) | 14.9 mm | – | > 64 µg/mL | inactive | inactive | inactive | – | – | – | – | – | – | diameter of the inhibition zone (DIZ) (Candida albicans [5]): inactive |
| Fc1ccc(/C(Cn2cncn2)=N\Nc2nc(-c3ccc(F)cc3)cs2)cc1 | 20.4 mm | – | 64 µg/mL (≈ 161 µM) | 64 µg/mL (≈ 161 µM) | 16.3 mm | 32 µg/mL (≈ 80.7 µM) | 24.1 mm | 16 µg/mL (≈ 40.4 µM) | 21.5 mm | 16.1 mm | 32 µg/mL (≈ 80.7 µM) | – | – | – | 24.4 mm | – | – | – | – | 32 µg/mL (≈ 80.7 µM) | – |
| FC(F)(F)c1cc(-c2csc(N/N=C(/Cn3cncn3)c3ccc(Cl)cc3)n2)cc(C(F)(F)F)c1 | 8.66 mm | inactive | > 64 µg/mL | 32 µg/mL (≈ 60.3 µM) | 20.7 mm | 32 µg/mL (≈ 60.3 µM) | 26.1 mm | > 64 µg/mL | 15.6 mm | 11.2 mm | > 64 µg/mL | inactive | – | – | – | – | – | – | – | – | – |
| O=[N+]([O-])c1ccc(-c2csc(N/N=C(/Cn3cncn3)c3ccc(F)cc3)n2)cc1 | 9.44 mm | inactive | – | inactive | – | – | – | > 64 µg/mL | 10.9 mm | – | > 64 µg/mL | inactive | inactive | inactive | – | inactive | inactive | – | – | – | diameter of the inhibition zone (DIZ) (Candida albicans [5]): inactive |
| Fc1ccc(/C(Cn2cncn2)=N\Nc2nc(-c3ccc(Cl)cc3)cs2)cc1 | 20.7 mm | – | 64 µg/mL (≈ 155 µM) | 32 µg/mL (≈ 77.5 µM) | 18.8 mm | – | – | 16 µg/mL (≈ 38.8 µM) | 15.9 mm | 22.3 mm | > 64 µg/mL | – | – | – | 20.5 mm | inactive | inactive | – | – | 32 µg/mL (≈ 77.5 µM) | – |
| NYSTATIN | – | – | – | 16 µg/mL | – | – | – | 16 µg/mL | – | – | – | – | – | – | – | – | – | – | – | – | inhibition zone (IZ) (Aspergillus niger [1]): 21.6 mm; inhibition zone (IZ) (Candida albicans [5]): 23.3 mm |
| O=C(O)c1cn(C2CC2)c2cc(N3CCNCC3)c(F)cc2c1=O [CIPROFLOXACIN] | – | – | – | – | – | 16 µg/mL (≈ 48.3 µM) | 30.9 mm | – | 26.2 mm | 28.4 mm | – | – | – | – | 26.7 mm | – | – | – | – | 16 µg/mL (≈ 48.3 µM) | – |
